Assay results collected from several papers.
Compare with care: the assays were run in different laboratories.
Target: Mitogen-activated protein kinase kinase kinase 7 (MAP3K7, Homo sapiens, UniProt O43318)
One construct used (O43318 1-606): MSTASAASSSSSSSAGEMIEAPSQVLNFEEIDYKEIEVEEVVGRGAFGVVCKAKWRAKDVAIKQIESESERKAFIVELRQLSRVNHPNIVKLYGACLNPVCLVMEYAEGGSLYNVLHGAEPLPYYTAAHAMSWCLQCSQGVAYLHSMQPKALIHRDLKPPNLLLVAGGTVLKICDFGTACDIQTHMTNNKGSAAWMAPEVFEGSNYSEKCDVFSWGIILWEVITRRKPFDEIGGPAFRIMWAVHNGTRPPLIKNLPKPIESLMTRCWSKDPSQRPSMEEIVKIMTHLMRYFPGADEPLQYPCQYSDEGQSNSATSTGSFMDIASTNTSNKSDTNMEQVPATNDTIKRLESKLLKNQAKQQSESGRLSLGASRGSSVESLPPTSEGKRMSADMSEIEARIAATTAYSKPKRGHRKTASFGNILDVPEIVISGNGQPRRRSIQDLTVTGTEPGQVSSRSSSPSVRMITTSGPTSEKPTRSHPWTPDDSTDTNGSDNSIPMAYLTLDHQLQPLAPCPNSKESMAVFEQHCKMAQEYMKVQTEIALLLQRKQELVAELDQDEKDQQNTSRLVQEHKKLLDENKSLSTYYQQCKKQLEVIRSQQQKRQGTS

SMILES	assay	conditions	remaining binding
O=C(Nc1c[nH]nc1C(=O)NC1CCNCC1)c1cc(F)cc(F)c1	binding, competition with immobilised ligand	1 µM	83%
NS(=O)(=O)c1cc(NC(=O)Cc2ccccc2)ccc1Oc1cccc(Cl)c1	cell-free assay, competition with immobilised ligand	1 µM	75%
C[C@@H](c1ccc(-n2cnc3c(N)ncnc32)cc1)N1CCc2nn(C)c(Cc3ccccc3)c2C1=O	binding, competition with immobilised ligand	0.1 µM	32%
O=C(c1ccc(Nc2ncc(Cl)c(-c3cc4ccccc4s3)n2)cc1)N1CCC(N2CCCC2)CC1	binding, competition with immobilised ligand	1 µM	3.6%
Cn1nc(C(=O)NCc2ccc(C(=O)O)cc2)cc1-c1ccc2[nH]ccc2c1	cell-free assay, competition with immobilised ligand	0.1 µM	95%
CCN1CCN(Cc2ccc(C(=O)Nc3ccc(C)c(Oc4ccc5c(c4)CC(=O)N5)c3)cc2C(F)(F)F)CC1	binding, competition with immobilised ligand	1 µM	7.6%
COc1ncc2cc3ccccc3nc2c1C#N	cell-free assay, competition with immobilised ligand	5 µM	92%
Cc1cnn2ncc(-c3ccnc(N(C)C)n3)c2c1	binding	1 µM	77%
COc1cnc(Nc2cccc(S(N)(=O)=O)c2)nc1N1CCN(c2ccccc2)CC1	binding, competition with immobilised ligand	1 µM	85%
NS(=O)(=O)c1cc(NC(=O)C2(c3ccccc3Cl)CC2)ccc1Oc1cccc(Cl)c1	cell-free assay, competition with immobilised ligand	1 µM	98%
O=C(NCCCN1CCOCC1)c1ccc(Nc2nccc(-c3cc4ccccc4s3)n2)cc1	binding, competition with immobilised ligand	1 µM	31%
COc1ccnn2ncc(-c3ccnc(N(C)C)n3)c12	binding	1 µM	75%
O=C(NCCCN1CCOCC1)c1ccc(Nc2ncc(Cl)c(-c3ccc(Cl)s3)n2)cc1	binding, competition with immobilised ligand	1 µM	4.5%
COc1cc(-c2cn(C3CCc4ccccc4N(CC(F)(F)F)C3=O)nn2)ccc1-n1ccc(C)n1 (stereo not shown)	cell-free assay, competition with immobilised ligand	1 µM	86%
F[C@@H]1CCN(c2nccc(-c3cnn4ncccc34)n2)C1	binding	1 µM	100%
Cc1c(NC(=O)c2cc(C(N)=O)nc3cc(F)ccc23)c(C(F)(F)F)nn1Cc1ccc(C#N)cc1	cell-free assay, competition with immobilised ligand	1 µM	68%
CN(C)c1nccc(-c2cnn3ncccc23)n1	binding	1 µM	97%
CC(C)(O)c1cncc(-c2nc3ccc(F)cc3n2C2CC2)c1	cell-free assay, competition with immobilised ligand	1 µM	100%
CN(c1nccc(-c2cnn3ncccc23)n1)C1CC1	binding	1 µM	82%
c1cncc(-c2cccc(Nc3nccc(NC4CCCCC4)n3)c2)c1	binding, competition with immobilised ligand	10 µM	19%
CC1=C(C#N)[C@@H](c2ccc3[nH]nc(C)c3c2)C(C#N)=C(c2ccc(Cl)cc2)N1	cell-free assay, competition with immobilised ligand	1 µM	100%
C[C@@H]1CCN(c2nccc(-c3cnn4ncccc34)n2)C1	binding	1 µM	81%
